Screening data from PubChem.
Most compounds without a hit are left out; they make up all but 1.6% or so of the library.
SUMO HTRF inh = SUMOylation inhibition; HTRF SUMOylation assay, SAE1/SAE2 + UBC9, in vitro; 290,000 tested, 0.36% active; P63279; inhibition, % at 35 µM; in the data active = inhibition above about 50%, passing the limit was not always enough
Target sequence (P63279 whole entry, looked up): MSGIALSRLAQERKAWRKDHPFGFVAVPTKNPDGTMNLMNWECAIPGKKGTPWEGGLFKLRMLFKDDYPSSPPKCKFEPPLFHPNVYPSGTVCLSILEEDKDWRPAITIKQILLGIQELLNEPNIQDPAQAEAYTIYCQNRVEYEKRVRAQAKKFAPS
Apaf-1 inh = inhibitors of human Apaf-1 apoptosome; O14727; 330,000 tested, 0.71% active; AID 489030; reconstituted apoptosome caspase-3 activity, DEVD-Rh110 fluorescence; inhibition, % at 20 µM; active = inhibition of at least 40% at 20 µM
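System: Apoptosome proteins | Medium: Hepes pH 7.5 with detergent and BSA | Also added: Cytochrome c trigger plus (Z-DEVD)2-Rh110 caspase-3 substrate | Incubation: 30 min compound preincubation, 50 min activation, room temperature | Detection: Rhodamine 110 fluorescence at Ex 480/Em 540 nm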
TDP2 absorb = TDP2 (human) inhibition, absorbance primary screen; O95551; recombinant TDP2, T5PNP hydrolysis, p-nitrophenol absorbance 415 nm; inhibition, % at 12.8 µM; 370,000 tested, 0.34% active;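 active = inhibition above the mean of all tested compounds plus 3 SD, set per campaign, cut at about 25% in these data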
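Test system: Human TDP2 enzyme | Reagent: 5 mM T5PNP | Compound dosing: 12.8 µM single point, 1% DMSO | Incubation: Enzyme reaction with compound for 2 h at 37 °C | Technique: p-Nitrophenol epi absorbance | Read-out: % inhibition relative to enzyme-containing and enzyme-free wells | Benchmarks: High control without enzyme, low control DMSO plus TDP2 | Replicates: Singlicate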
JMJD2C inh = inhibitors of human GASC-1 (JMJD2C) demethylase. GST-JMJD2C(1-420) H3K9me3 demethylation, DELFIA europium. 330,000 tested, 0.069% active. AID 2099. inhibition, % at 2.35 µM. Q9H3R0;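 active = more than half of a compound's replicate wells show inhibition beyond 50%, single wells judged on their own value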;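 note: signal counts dimethyl H3K9 product captured on neutravidin plate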
Target sequence (Q9H3R0 1-420 limits assumed): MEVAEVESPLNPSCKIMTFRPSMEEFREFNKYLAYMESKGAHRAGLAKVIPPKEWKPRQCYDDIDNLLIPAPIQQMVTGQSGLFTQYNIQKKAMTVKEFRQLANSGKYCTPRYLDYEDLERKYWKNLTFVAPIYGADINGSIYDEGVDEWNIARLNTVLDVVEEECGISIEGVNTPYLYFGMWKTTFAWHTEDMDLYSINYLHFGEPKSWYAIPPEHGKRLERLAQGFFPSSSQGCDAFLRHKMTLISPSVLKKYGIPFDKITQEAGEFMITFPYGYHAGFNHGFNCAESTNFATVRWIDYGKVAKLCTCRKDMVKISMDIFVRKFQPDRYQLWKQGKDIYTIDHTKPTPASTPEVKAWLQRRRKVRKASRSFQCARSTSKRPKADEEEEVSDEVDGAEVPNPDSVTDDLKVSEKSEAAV
PAD4 inh = PAD4 (human) enzyme inhibition; AID 485272; recombinant PAD4, RCA probe fluorescence polarization; Q9UM07; inhibition, % at 6.36 µM; 330,000 tested, 0.41% active;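 active = percent inhibition above a cutoff equal to the mean of all tested compounds plus 3 SD, cut at about 15% in these data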
GSTO1 counter = blocks human GSTO1 in RBBP9 counter-screen | recombinant GSTO1, activity-based probe fluorescence polarization | inhibition, % at 5.96 µM | 300,000 tested, 1.1% active | AID 1974 | P78417;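 active = inhibition above the campaign mean inhibition plus 3 SD, cut at about 35% in these data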
Apaf-1 inh conf2 = confirmation of Apaf-1 inhibitors; shares compounds with Apaf-1 inh; inhibition, % at 20 µM; reconstituted apoptosome, caspase-3 DEVD-Rh110 fluorescence; 1,800 tested, 25% active;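 active = mean inhibition of at least 40% at 20 µM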
Rh110 quench = interferes with Rh110 fluorescence, flagging false Apaf-1 inhibitors. Rh110 fluorescence interference, quenched caspase reaction. AID 504615. activation (fluorescence interference), % at 20 µM. shares compounds with Apaf-1 inh. 1,800 tested, under 10 active;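 active = signal rise of 40% or more at 20 µM, treated as a fluorescence artifact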
Apaf1 inh interf = shows fluorescence interference in the Apaf-1 inhibitor assay format. shares compounds with Apaf-1 inh. fluorescence interference counterscreen, Apaf-1 assay format. IC50, µM. 460 tested, under 10 active; call rule not given here
Numbers stand for hits.

How did C(=N\c1c(-c2ccccc2)nc2n1CCS2)/c1ccccc1 do in these assays?
SUMO HTRF inh: inactive; Apaf-1 inh: 41.0; TDP2 absorb: inactive; JMJD2C inh: inactive; PAD4 inh: inactive; GSTO1 counter: inactive; Apaf-1 inh conf2: inactive; Rh110 quench: inactive

What do the screens show for `CCN1CCN(CCNC(=O)c2ccc(/C=C3\Sc4ccccc4N(Cc4ccccc4F)C3=O)cc2)CC1`?
SUMO HTRF inh: inactive; Apaf-1 inh: 41; TDP2 absorb: inactive; JMJD2C inh: inactive; PAD4 inh: inactive; GSTO1 counter: inactive; Apaf-1 inh conf2: inactive; Rh110 quench: inactive

Results for CCC1CCc2sc(C(=O)NCc3ccccn3)cc2C1 (stereo not drawn) ?
SUMO HTRF inh: inactive; Apaf-1 inh: inactive; TDP2 absorb: inactive; JMJD2C inh: inactive; PAD4 inh: inactive; GSTO1 counter: inactive

How did COC(=O)C1=C(C)N(Cc2ccccc2)C(=NCc2ccc(OC)cc2)N[C@H]1c1cccc(F)c1 do in these assays?
SUMO HTRF inh: inactive; Apaf-1 inh: 56; TDP2 absorb: inactive; JMJD2C inh: inactive; PAD4 inh: inactive; GSTO1 counter: inactive; Apaf-1 inh conf2: inactive; Rh110 quench: inactive

What do the screens show for `Cc1ccc(S(=O)(=O)N2CCC(c3nc4ccccc4o3)CC2)s1`?
TDP2 absorb: inactive

What do the screens show for `OC1(Cc2ccccc2)CCN(c2ncnc3sccc23)CC1`?
TDP2 absorb: inactive

Results for CCOC(=O)[C@]12CCCCC/C=C\1N(Cc1ccc(OC)cc1)C(=O)[C@H]2CC(=O)NCCCOC ?
TDP2 absorb: inactive

Results for Clc1ccc(-c2cn3nc4c(nc3n2)CCCC4)cc1 ?
SUMO HTRF inh: inactive; Apaf-1 inh: 65.3; TDP2 absorb: inactive; JMJD2C inh: inactive; PAD4 inh: inactive; GSTO1 counter: inactive; Apaf-1 inh conf2: 53.0; Rh110 quench: inactive; Apaf1 inh interf: inactive

How did CN(C)CCNC(=O)C(=O)NCC1OCCN1S(=O)(=O)c1cc(F)ccc1F (stereo not drawn) do in these assays?
SUMO HTRF inh: inactive; Apaf-1 inh: 47; TDP2 absorb: inactive; JMJD2C inh: inactive; PAD4 inh: inactive; GSTO1 counter: inactive; Apaf-1 inh conf2: inactive; Rh110 quench: inactive

Results for CCN1CCCC1CNC(=O)c1cc2c(-c3ccc(Cl)cc3)nn(C)c2s1 (stereo not drawn) ?
SUMO HTRF inh: inactive; Apaf-1 inh: 49; JMJD2C inh: inactive; PAD4 inh: inactive; GSTO1 counter: inactive; Apaf-1 inh conf2: inactive; Rh110 quench: inactive

Results for O=C1C[C@@H](C(=O)Nc2ccc(Cl)cc2)[C@@H](c2ccccc2)O1 ?
TDP2 absorb: inactive

Results for CCN(C(=O)c1coc(=O)c(Br)c1)c1ccc2c(c1)OCO2 ?
SUMO HTRF inh: inactive; Apaf-1 inh: 59.3; TDP2 absorb: inactive; JMJD2C inh: inactive; PAD4 inh: inactive; GSTO1 counter: inactive; Apaf-1 inh conf2: inactive; Rh110 quench: inactive

How did O=C(Nc1ccc(Oc2ccccc2)cc1)C1CCCN1S(=O)(=O)c1cccc2cccnc12 (stereo not drawn) do in these assays?
TDP2 absorb: inactive

Results for COc1cc(-n2c(C)nc3cc(C(=O)N4CC(C)CC(C)C4)ccc32)cc(OC)c1OC (stereo not drawn) ?
TDP2 absorb: inactive

Results for COn1c2c(c3c4nonc4ccc31)CCCC2 ?
SUMO HTRF inh: inactive; Apaf-1 inh: 46.5; TDP2 absorb: inactive; JMJD2C inh: inactive; PAD4 inh: inactive; GSTO1 counter: inactive; Apaf-1 inh conf2: 52.0; Rh110 quench: inactive

Results for CCN1/C(=C/C(C)=C/c2sc3ccccc3[n+]2CC)Sc2ccccc21 ?
SUMO HTRF inh: inactive; Apaf-1 inh: 52.7; TDP2 absorb: inactive; JMJD2C inh: inactive; PAD4 inh: inactive; GSTO1 counter: inactive; Apaf-1 inh conf2: 60.6; Rh110 quench: inactive; Apaf1 inh interf: 51.2

How did CN(C)CCCN1c2ccccc2Sc2ccc(C(F)(F)F)cc21 do in these assays?
SUMO HTRF inh: inactive; Apaf-1 inh: 43; TDP2 absorb: inactive; JMJD2C inh: inactive; PAD4 inh: inactive; GSTO1 counter: inactive; Apaf-1 inh conf2: inactive; Rh110 quench: inactive

How did Cc1nc(N2CCN(C(=O)COc3ccccc3C)CC2)c2c3c(sc2n1)CCCC3 do in these assays?
TDP2 absorb: inactive

What do the screens show for `O=S1(=O)c2c(cccc2N2CCSCC2)Oc2ccccc2CN1Cc1cn(Cc2ccc(C(F)(F)F)cc2)nn1`?
TDP2 absorb: inactive

Results for O=C(Nc1ccc(Cl)c(Cl)c1)c1cccc2c1-c1ccccc1C2=O ?
TDP2 absorb: inactive

Results for CCCCCCc1cc2cc(-c3nnc(-c4ccccc4OC)o3)c(=O)oc2cc1O ?
SUMO HTRF inh: inactive; Apaf-1 inh: 62.4; TDP2 absorb: inactive; JMJD2C inh: inactive; PAD4 inh: inactive; GSTO1 counter: inactive; Apaf-1 inh conf2: 64.5; Rh110 quench: inactive; Apaf1 inh interf: inactive

What do the screens show for `O=C(C1CCCN1S(=O)(=O)c1cccs1)N1CCc2ccccc2C1` (stereo not drawn)?
TDP2 absorb: inactive

What do the screens show for `c1ccc(-c2noc(CSc3nc4ccccc4o3)n2)cc1`?
SUMO HTRF inh: inactive; Apaf-1 inh: inactive; TDP2 absorb: inactive; JMJD2C inh: inactive; PAD4 inh: inactive; GSTO1 counter: inactive

How did CC(C)(C)CCN1C[C@@H]2C(CNC(=O)c3cc(Cl)cc(Cl)c3)[C@@H]2C1 (stereo partly drawn) do in these assays?
TDP2 absorb: inactive

How did CCOc1cccc2sc(N(CCCN(C)C)C(=O)c3ccc(S(=O)(=O)N4CCc5ccccc5C4)cc3)nc12 do in these assays?
SUMO HTRF inh: inactive; Apaf-1 inh: 62; TDP2 absorb: inactive; JMJD2C inh: inactive; PAD4 inh: inactive; GSTO1 counter: inactive; Apaf-1 inh conf2: inactive; Rh110 quench: inactive

Results for COC(=O)c1ccc(S(=O)(=O)N2CCC(NC(=O)COc3ccc(F)cc3)CC2)cc1 ?
TDP2 absorb: inactive
